SKKanGAS inh – SKKanGAS growth inhibition. S. pyogenes SKKanGAS, kanamycin growth, BacTiter-Glo, 6 h. inhibition, % at 7.5 µM. hit rate 1.3% among 300,000;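 active = mean replicate score, as percent of positive control median, at least 50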;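 note: strain carries kanamycin resistance gene driven by streptokinase promoter and grows in 40 µg/ml kanamycin; loss of luminescence reflects streptokinase promoter inhibition or plain growth inhibition; 0% = median of DMSO wells and 100% = positive control at its reference dose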
L major viab – reduces viability of Leishmania major promastigotes. hit rate 9% among 200,000. AID 1063. resazurin fluorescence viability. inhibition, % at 10 µM; in the data active = inhibition above about 50%;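 note: promastigotes grown with compound for 44 hours at 28 °C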
CSC inhib – blocks cancer stem cells; inhibition, % at 7.5 µM; hit rate 1.1% among 300,000; AID 2717; cancer stem cell-like cells viability, luminescence; in the data active = inhibition above about 75%; tested in HMLE shEcad cells
Beta cell apopt – beta cell apoptosis inhibition. protection from apoptosis, % (concentration not given with the values). hit rate 0.8% among 300,000. AID 435005. INS-1E cytokine-induced death, ATP luminescence, 48 h; percent of positive-control rescue, neutral wells zero;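 active = Every replicate reaches about 75%, or at least half do and their mean reaches it too, limit read from the data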;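 note: 0% = cytokine-treated negative control wells and 100% = positive control rescue; higher means more ATP so stronger rescue from cytokine killing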
Mdm2-MdmX inh – disrupts the human Mdm2-MdmX interaction; O15151+Q00987; SaOS-2 split-luciferase Mdm2/MdmX complementation, luminescence; inhibition, % at 8 µM; hit rate 3% among 330,000;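 active = inhibition of at least 50% at 8 µM in the primary screen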
T cruzi repl – blocks replication of Trypanosoma cruzi. T. cruzi beta-gal in NIH3T3, luminescence, 90 h. inhibition, % (test concentration not listed). hit rate 1.4% among 300,000;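 active = mean inhibition across valid replicates above about 55%, limit read from the data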;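 note: signal also drops with host cell toxicity which is not excluded here; 0% = plate median of DMSO wells and 100% = zero luminescence signal; higher percent means less beta-gal luminescence so fewer parasites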
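Test system: β-gal T. cruzi (Tulahuen C4) inside NIH/3T3 cells / Quantity: 5,000 cells/well / Measured by: luminescence from GalScreen with 0.05% NP40, read after 60 min / Medium: DMEM plus 2% FBS / Measure: parasite load inhibition, % / Reagent: Tulahuen C4 trypomastigotes, 5000/well / Schedule: co-culture of at least 90 h after 3 h attachment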
Starred values were filed as active, the others as inactive; . = no result given. Shown are actives, neighbours in structure and some others; about 9.4% of the full set was active somewhere.

SMILES | SKKanGAS inh | L major viab | CSC inhib | Beta cell apopt | Mdm2-MdmX inh | T cruzi repl
Cc1ccccc1Oc1nc(-c2ccccn2)nc2ccccc12 | 103.5* | . | 7.7 | 87.6* | 34.4 | 15.9
CC1(C)Cc2ccccc2-c2c1c(=O)n(Cc1ccccc1)c1nnnn21 | 59.9* | 14.2 | 46.1 | 16.7 | 19.1 | 16.0
CCc1ccc(-n2cc(-c3ccc(F)cc3)[n+]3c2SCCC3)cc1 | -0.8 | 100.5* | -8.2 | 109.7* | 24.0 | 56.3*
Cc1ccc(C2(C)NC(=O)N(CC(=O)N(Cc3ccccc3)C(C)(C)C)C2=O)cc1 (stereo unspecified) | -0.2 | . | 17.4 | -2.3 | 17.4 | 11.5
C/C(=N\NC(=S)NCC(C)(C)C)c1cc(F)cc(F)c1O | 90.2* | . | 34.0 | 57.3 | 47.7 | -1.4
CCOC(=O)CC1CCCCN1C(=O)c1cc(COc2cccc3cnccc23)on1 (stereo unspecified) | -3.6 | . | 8.7 | 96.2* | 35.7 | -24.7
CC(C)CC(=O)NC(=S)NNC(=O)c1ccc(NC(=O)C2CCCCC2)cc1 | 87.7* | 0.9 | -12.1 | 30.1 | 45.1 | -4.5
COc1ccccc1C(=O)Nc1ccc(C(=O)N2CCCCC2)cc1 | -9.8 | . | 4.0 | 1.0 | 13.7 | 3.8
Cc1ccc(OCC(=O)c2cc(C)n(C)c2C)c([N+](=O)[O-])n1 | 0.9 | 52.9* | 9.9 | -2.6 | 29.3 | -2.3
CCOc1ccccc1NC(=O)CCCN1C(=S)NC(C)(C)CC1C (stereo unspecified) | -1.3 | 52.1* | -12.9 | -3.6 | -22.5 | 12.9
N#C/C=C(/N)N1CCN(c2ccc(Cl)c(Cl)c2)CC1 | 5.6 | 70.2* | 21.3 | -4.7 | 36.0 | 13.8
CC1(C)COC(/C=C/c2ccc([N+](=O)[O-])cc2)=N1 | 0.8 | 87.0* | 41.1 | -20.3 | . | -3.6
CCN(CC(=O)Nc1c(F)cccc1F)C(=O)/C=C/c1ccc2c(c1)OCO2 | 13.7 | . | -3.9 | 0.9 | -31.0 | 1.5
CC1CN(S(=O)(=O)c2ccc(C(=O)N(CCCN(C)C)c3nc4cc5c(cc4s3)OCCO5)cc2)CC(C)O1 (stereo unspecified) | 4.3 | . | -5.3 | . | -12.7 | 44.1
CCOC(=O)c1ccc(NC(=O)c2nc(S(=O)(=O)Cc3ccccc3)ncc2Cl)cc1 | 82.5* | . | 102.9* | 78.1* | 49.3 | -9.1
O=[N+]([O-])c1ccc(N2CCN(C(=S)Nc3ccc(F)cc3F)CC2)cc1 | -10.3 | -2.9 | -7.0 | -3.2 | 12.7 | 15.3
CC(Oc1cccc(Cl)c1)C(=O)Nc1cc(S(=O)(=O)N2CCOCC2)ccc1N1CCCCC1 (stereo unspecified) | 36.1 | . | -3.1 | 110.4* | 42.1 | 46.8
CNC(=O)c1cccnc1Nc1cccc(C(F)(F)F)c1 | -7.7 | -1.4 | . | -2.9 | 12.6 | 15.2
CCCCN(C)S(=O)(=O)c1ccc(C(=O)N(CCN(C)C)c2nc3ccc(C)cc3s2)cc1 | -4.9 | 7.3 | -8.8 | -6.6 | -5.8 | 64.8*
Cc1ccc2[nH]c(C)c(CCN(Cc3cccnc3)C(=S)NC(C)(C)C)c2c1 | -1.2 | . | 1.7 | -0.3 | 6.2 | 34.0
COc1ccc(NS(=O)(=O)c2cccc(N/C(=N\S(=O)(=O)c3ccccc3)c3ccc(F)cc3)c2)cc1 | 12.7 | 76.1* | 8.8 | 11.1 | 8.7 | -28.3
O=C(Nc1ncc(Cc2ccccc2Cl)s1)c1ccc(-c2cccc([N+](=O)[O-])c2)o1 | 14.3 | 92.3* | 44.6 | 11.9 | 25.9 | 59.5*
Cc1ccc(S(=O)(=O)NC2CCCCC2)cc1 | . | . | -4.5 | -11.7 | 7.9 | .
CCn1c(=O)c(C(=O)NNC(=O)Cc2ccccc2)c(O)c2ccccc21 | 54.3* | . | -7.7 | -1.8 | 0.6 | -6.6
Cn1nc(C(=O)NNC(=O)CCc2ccccc2Cl)c2ccccc2c1=O | 29.6 | . | -5.5 | -15.7 | 15.3 | -12.6
Cc1[nH]c(=O)nc(SCc2cccc(Cl)c2)c1C#N | 9.7 | . | 11.1 | -1.1 | -12.4 | 0.5
CCOC(=O)C1(Cc2cccc(F)c2)CCN(C(=O)COC)CC1 | -8.3 | . | . | . | -7.6 | -8.9
CN(CC(=O)NCC1CCCCC1)CC(=O)Nc1ccccc1Br | . | . | . | 0.5 | 6.8 | .
CS(=O)(=O)Nc1ccc(C2=NN(C(=O)c3ccco3)C(c3ccccc3)C2)cc1 (stereo unspecified) | 3.0 | 67.8* | -1.6 | 4.5 | 26.5 | 2.3
Cc1ccc(N2CC(C(=O)Nc3ccccc3OC(F)F)CC2=O)cc1 (stereo unspecified) | . | . | -20.3 | -3.6 | -12.1 | .
